According to ChEMBL document CHEMBL2412955, “Synthesis and antibacterial activities of N-substituted-glycinyl 1H-1,2,3-triazolyl oxazolidinones” (2013):
≈ marks a conversion by molar mass, not a printed value.

How the values were obtained:
Assay type in all cases: functional
Staphylococcus aureus [1] = assay: Antibacterial activity against methicillin-susceptible Staphylococcus aureus after 18 hrs by NCCLS agar dilution method
In short: (§1)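 Clinical isolates were tested by agar dilution on Mueller-Hinton agar with drug dilutions from 0.12 to 64 µg/ml. Test compounds were dissolved in 80% DMSO in water. Final inoculum was 10^7 CFU/ml, incubated at 35 °C for 18 h. MIC was the lowest concentration inhibiting visible growth.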

Haemophilus influenzae = assay: Antibacterial activity against Haemophilus influenzae ATCC 49247 after 18 hrs by NCCLS agar dilution method; settings: ATCC 49247, 18 h
In short: (§2)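 NCCLS agar dilution on Mueller-Hinton agar with 5% sheep blood added to support growth. Drug dilutions 0.12–64 µg/ml. Test agents in 80% DMSO in water, linezolid in 40% water in ethanol. Final inoculum 10^7 CFU/ml, 18 h at 35 °C. MIC read as the lowest concentration with no visible growth.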

Staphylococcus [2] = assay: Antibacterial activity against methicillin-resistant coagulase-negative Staphylococcus after 18 hrs by NCCLS agar dilution method; in short: as §1
Enterococcus [3] = assay: Antibacterial activity against vancomycin-susceptible Enterococcus after 18 hrs by NCCLS agar dilution method; in short: as §1
Staphylococcus aureus [4] = assay: Antibacterial activity against methicillin-resistant Staphylococcus aureus after 18 hrs by NCCLS agar dilution method; in short: as §1
Streptococcus pneumoniae = assay: Antibacterial activity against penicillin-resistant Streptococcus pneumoniae after 18 hrs by NCCLS agar dilution method
In short: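 Agar dilution was run on Mueller-Hinton agar supplemented with 5% sheep blood, with drug dilutions from 0.12 to 64 µg/ml. Test compounds were dissolved in 80% DMSO in water. Final inoculum was 10^7 CFU/ml, incubated at 35 °C for 18 h. MIC was the lowest concentration preventing visible growth.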

Escherichia coli = assay: Antibacterial activity against Escherichia coli ATCC 25922 after 18 hrs by NCCLS agar dilution method; settings: ATCC 25922, 18 h
In short: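 Agar dilution per NCCLS on Mueller-Hinton agar, drug dilutions 0.12–64 µg/ml. Linezolid dissolved in 40% water in ethanol, vancomycin in water, test agents in 80% DMSO in water. Inoculum 10^7 CFU/ml (final), incubated 35 °C for 18 h. MIC is the lowest concentration preventing visible growth.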

Staphylococcus [5] = assay: Antibacterial activity against methicillin-susceptible coagulase-negative Staphylococcus after 18 hrs by NCCLS agar dilution method; in short: as §1
Moraxella catarrhalis = assay: Antibacterial activity against Moraxella catarrhalis ATCC 8176 after 18 hrs by NCCLS agar dilution method; settings: ATCC 8176, 18 h; in short: as §2
Staphylococcus aureus [6] = assay: Antibacterial activity against Staphylococcus aureus ATCC 25923 after 18 hrs by NCCLS agar dilution method; settings: ATCC 25923, 18 h
In short: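 Plain Mueller-Hinton agar, agar dilution per NCCLS, concentrations 0.12–64 µg/ml. Test agents in 80% DMSO in water, linezolid in 40% water in ethanol, vancomycin in water. Final inoculum 10^7 CFU/ml, 35 °C for 18 h. MIC = lowest concentration inhibiting visible growth.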

Staphylococcus aureus [7] = assay: Antibacterial activity against Staphylococcus aureus ATCC 25923 after 18 hrs by […] in presence of human plasma; settings: ATCC 25923, Plasma
In short: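 To gauge plasma protein binding and/or plasma instability, MIC was determined in Mueller-Hinton broth containing 50% human plasma. Linezolid served as a reference agent. Ratio compares this MIC with the MIC obtained without plasma.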

Enterococcus [8] = assay: Antibacterial activity against vancomycin-resistant Enterococcus after 18 hrs by NCCLS agar dilution method; in short: as §1

SMILES | MIC (Staphylococcus aureus [1]) | MIC (Haemophilus influenzae) | MIC (Staphylococcus [2]) | MIC (Enterococcus [3]) | MIC (Staphylococcus aureus [4]) | MIC (Streptococcus pneumoniae) | MIC (Escherichia coli) | MIC (Staphylococcus [5]) | MIC (Moraxella catarrhalis) | MIC (Staphylococcus aureus [6]) | MIC (Staphylococcus aureus [7]) | MIC (Enterococcus [8])
Cc1cn(C[C@H]2CN(c3ccc(N4CCN(C(=O)CNC(=O)OC(C)(C)C)CC4)c(F)c3)C(=O)O2)nn1 | 4 µg/mL (≈ 7.73 µM) | ≥ 64 µg/mL | 4 µg/mL (≈ 7.73 µM) | 4 µg/mL (≈ 7.73 µM) | 8 µg/mL (≈ 15.5 µM) | 4 µg/mL (≈ 7.73 µM) | > 64 µg/mL | 4 µg/mL (≈ 7.73 µM) | 16 µg/mL (≈ 30.9 µM) | 4 µg/mL (≈ 7.73 µM) | 16 µg/mL | 8 µg/mL (≈ 15.5 µM)
Cc1cn(C[C@H]2CN(c3ccc(N4CCN(C(=O)CNC(=O)C5CCCO5)CC4)c(F)c3)C(=O)O2)nn1 (stereo partly drawn) | 16 µg/mL (≈ 31 µM) | 32 µg/mL (≈ 62.1 µM) | 16 µg/mL (≈ 31 µM) | 16 µg/mL (≈ 31 µM) | 16 µg/mL (≈ 31 µM) | 0.5 µg/mL (≈ 0.97 µM) | > 64 µg/mL | 16 µg/mL (≈ 31 µM) | 32 µg/mL (≈ 62.1 µM) | 32 µg/mL (≈ 62.1 µM) | 32 µg/mL | 16 µg/mL (≈ 31 µM)
CCOC(=O)CC(=O)NCC(=O)N1CCN(c2ccc(N3C[C@H](Cn4ccnn4)OC3=O)cc2F)CC1 | 4 µg/mL (≈ 7.73 µM) | 64 µg/mL (≈ 124 µM) | 4 µg/mL (≈ 7.73 µM) | 4 µg/mL (≈ 7.73 µM) | 4 µg/mL (≈ 7.73 µM) | 2 µg/mL (≈ 3.86 µM) | > 64 µg/mL | 4 µg/mL (≈ 7.73 µM) | 32 µg/mL (≈ 61.8 µM) | 8 µg/mL (≈ 15.5 µM) | 16 µg/mL | 8 µg/mL (≈ 15.5 µM)
Cc1cn(C[C@H]2CN(c3ccc(N4CCN(C(=O)CNC(=O)C(F)(F)F)CC4)c(F)c3)C(=O)O2)nn1 | 4 µg/mL (≈ 7.79 µM) | 32 µg/mL (≈ 62.3 µM) | 4 µg/mL (≈ 7.79 µM) | 4 µg/mL (≈ 7.79 µM) | 4 µg/mL (≈ 7.79 µM) | 1 µg/mL (≈ 1.95 µM) | > 64 µg/mL | 4 µg/mL (≈ 7.79 µM) | 16 µg/mL (≈ 31.2 µM) | 8 µg/mL (≈ 15.6 µM) | 16 µg/mL | 4 µg/mL (≈ 7.79 µM)
O=C(NCC(=O)N1CCN(c2ccc(N3C[C@H](Cn4ccnn4)OC3=O)cc2F)CC1)c1ccco1 | 1 µg/mL (≈ 2.01 µM) | 16 µg/mL (≈ 32.2 µM) | 1 µg/mL (≈ 2.01 µM) | 1 µg/mL (≈ 2.01 µM) | 1 µg/mL (≈ 2.01 µM) | 0.25 µg/mL (≈ 0.503 µM) | > 64 µg/mL | 1 µg/mL (≈ 2.01 µM) | 16 µg/mL (≈ 32.2 µM) | 2 µg/mL (≈ 4.02 µM) | 2 µg/mL | 1 µg/mL (≈ 2.01 µM)
CC(=O)NCC(=O)N1CCN(c2ccc(N3C[C@H](Cn4ccnn4)OC3=O)cc2F)CC1 | 2 µg/mL (≈ 4.49 µM) | 64 µg/mL (≈ 144 µM) | 2 µg/mL (≈ 4.49 µM) | 2 µg/mL (≈ 4.49 µM) | 4 µg/mL (≈ 8.98 µM) | 1 µg/mL (≈ 2.24 µM) | > 64 µg/mL | 2 µg/mL (≈ 4.49 µM) | 32 µg/mL (≈ 71.8 µM) | 4 µg/mL (≈ 8.98 µM) | 8 µg/mL | 2 µg/mL (≈ 4.49 µM)
Cc1cn(C[C@H]2CN(c3ccc(N4CCN(C(=O)CNC(=O)C(Cl)Cl)CC4)c(F)c3)C(=O)O2)nn1 | 4 µg/mL (≈ 7.57 µM) | > 32 µg/mL | 4 µg/mL (≈ 7.57 µM) | 4 µg/mL (≈ 7.57 µM) | 4 µg/mL (≈ 7.57 µM) | 2 µg/mL (≈ 3.79 µM) | > 64 µg/mL | 4 µg/mL (≈ 7.57 µM) | 16 µg/mL (≈ 30.3 µM) | 8 µg/mL (≈ 15.1 µM) | 16 µg/mL | 4 µg/mL (≈ 7.57 µM)
CCOC(=O)CC(=O)NCC(=O)N1CCN(c2ccc(N3C[C@H](Cn4cc(C)nn4)OC3=O)cc2F)CC1 | 4 µg/mL (≈ 7.53 µM) | > 64 µg/mL | 4 µg/mL (≈ 7.53 µM) | 4 µg/mL (≈ 7.53 µM) | 4 µg/mL (≈ 7.53 µM) | 4 µg/mL (≈ 7.53 µM) | > 64 µg/mL | 4 µg/mL (≈ 7.53 µM) | > 64 µg/mL | 8 µg/mL (≈ 15.1 µM) | 16 µg/mL | 4 µg/mL (≈ 7.53 µM)
CC(=O)NCC(=O)N1CCN(c2ccc(N3C[C@H](Cn4cc(C)nn4)OC3=O)cc2F)CC1 | 2 µg/mL (≈ 4.35 µM) | 32 µg/mL (≈ 69.6 µM) | 2 µg/mL (≈ 4.35 µM) | 2 µg/mL (≈ 4.35 µM) | 2 µg/mL (≈ 4.35 µM) | 1 µg/mL (≈ 2.18 µM) | > 64 µg/mL | 2 µg/mL (≈ 4.35 µM) | 16 µg/mL (≈ 34.8 µM) | 4 µg/mL (≈ 8.71 µM) | 8 µg/mL | 4 µg/mL (≈ 8.71 µM)
Cc1cn(C[C@H]2CN(c3ccc(N4CCN(C(=O)CNS(=O)(=O)c5cccs5)CC4)c(F)c3)C(=O)O2)nn1 | 8 µg/mL (≈ 14.2 µM) | 64 µg/mL (≈ 114 µM) | 8 µg/mL (≈ 14.2 µM) | 8 µg/mL (≈ 14.2 µM) | 8 µg/mL (≈ 14.2 µM) | 2 µg/mL (≈ 3.55 µM) | > 64 µg/mL | 8 µg/mL (≈ 14.2 µM) | 32 µg/mL (≈ 56.8 µM) | 16 µg/mL (≈ 28.4 µM) | 32 µg/mL | 8 µg/mL (≈ 14.2 µM)
O=C(NCC(=O)N1CCN(c2ccc(N3C[C@H](Cn4ccnn4)OC3=O)cc2F)CC1)c1ccccc1 | 0.5 µg/mL (≈ 0.985 µM) | 32 µg/mL (≈ 63.1 µM) | 0.5 µg/mL (≈ 0.985 µM) | 1 µg/mL (≈ 1.97 µM) | 0.5 µg/mL (≈ 0.985 µM) | 1 µg/mL (≈ 1.97 µM) | > 64 µg/mL | 0.5 µg/mL (≈ 0.985 µM) | 32 µg/mL (≈ 63.1 µM) | 1 µg/mL (≈ 1.97 µM) | > 64 µg/mL | 0.5 µg/mL (≈ 0.985 µM)
CC(C)(C)OC(=O)NCC(=O)N1CCN(c2ccc(N3C[C@H](Cn4ccnn4)OC3=O)cc2F)CC1 | 2 µg/mL (≈ 3.97 µM) | > 64 µg/mL | 2 µg/mL (≈ 3.97 µM) | 2 µg/mL (≈ 3.97 µM) | 2 µg/mL (≈ 3.97 µM) | 2 µg/mL (≈ 3.97 µM) | > 64 µg/mL | 2 µg/mL (≈ 3.97 µM) | 32 µg/mL (≈ 63.6 µM) | 4 µg/mL (≈ 7.94 µM) | 8 µg/mL | 2 µg/mL (≈ 3.97 µM)
O=C(CNS(=O)(=O)c1cccs1)N1CCN(c2ccc(N3C[C@H](Cn4ccnn4)OC3=O)cc2F)CC1 | 2 µg/mL (≈ 3.64 µM) | ≥ 64 µg/mL | 2 µg/mL (≈ 3.64 µM) | 2 µg/mL (≈ 3.64 µM) | 2 µg/mL (≈ 3.64 µM) | 1 µg/mL (≈ 1.82 µM) | > 64 µg/mL | 2 µg/mL (≈ 3.64 µM) | 32 µg/mL (≈ 58.2 µM) | 4 µg/mL (≈ 7.28 µM) | 32 µg/mL | 2 µg/mL (≈ 3.64 µM)
O=C(NCC(=O)N1CCN(c2ccc(N3C[C@H](Cn4ccnn4)OC3=O)cc2F)CC1)C1CCCO1 (stereo partly drawn) | 4 µg/mL (≈ 7.98 µM) | 32 µg/mL (≈ 63.8 µM) | 4 µg/mL (≈ 7.98 µM) | 4 µg/mL (≈ 7.98 µM) | 4 µg/mL (≈ 7.98 µM) | 1 µg/mL (≈ 1.99 µM) | > 64 µg/mL | 4 µg/mL (≈ 7.98 µM) | 16 µg/mL (≈ 31.9 µM) | 8 µg/mL (≈ 16 µM) | 16 µg/mL | 8 µg/mL (≈ 16 µM)
